Sampled rows, rich in hits. Any-hit rate of the full collection: about 1.6%.
FLuc inh counter = Photinus pyralis luciferase inhibition counter-screen | AID 1006 | ATPLite firefly luciferase biochemical luminescence, 10 min | inhibition, % at 10 µM | hit rate 1.5% among 200,000;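 active = inhibition above about 50% when tested at 10 µM, limit read from the data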
Target sequence (P08659 whole entry, looked up): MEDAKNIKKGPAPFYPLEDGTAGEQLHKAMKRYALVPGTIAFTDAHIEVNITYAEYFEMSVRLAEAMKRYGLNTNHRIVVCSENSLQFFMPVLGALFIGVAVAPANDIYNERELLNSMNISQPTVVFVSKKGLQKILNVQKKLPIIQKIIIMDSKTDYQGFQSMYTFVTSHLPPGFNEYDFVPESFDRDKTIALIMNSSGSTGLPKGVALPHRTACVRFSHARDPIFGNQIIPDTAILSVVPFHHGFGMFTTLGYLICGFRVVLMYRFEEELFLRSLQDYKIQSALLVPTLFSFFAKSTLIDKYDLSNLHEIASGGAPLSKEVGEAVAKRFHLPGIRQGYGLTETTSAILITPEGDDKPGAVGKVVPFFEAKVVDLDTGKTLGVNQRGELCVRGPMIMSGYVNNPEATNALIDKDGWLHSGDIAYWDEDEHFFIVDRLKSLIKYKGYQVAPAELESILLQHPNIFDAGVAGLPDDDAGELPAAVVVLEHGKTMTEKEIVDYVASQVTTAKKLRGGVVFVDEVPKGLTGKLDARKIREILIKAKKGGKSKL
FLuc act counter = affects firefly luciferase, flagging false hits in luciferase stimulation screens | P08659 | 200,000 tested, under 10 active | ATPlite luciferase biochemical, luminescence, 10 min; 0 = ATP-free wells, 1 = DMSO control | activation factor at 10 µM;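 active = luciferase activation factor, scaled between plate controls, of at least 2 with compound at 10 µM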
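Material: luciferase plus luciferin reagent, cell-free. Medium: PBS buffer for ATP. Also added: ATP substrate, dispensed from a 10.24 µM working solution in PBS. Doses: test compounds dosed from 2 mM stocks in 100% DMSO. Incubation: 10 min post-reagent at room temperature. Technique: light output (luminescence). Read-out basis: luminescence gain marking luciferase activators.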
TRAIL sens C8 = sensitizes caspase-8 expressing cells to TRAIL; NB7+C8 cells + TRAIL, ATPlite viability luminescence; inhibition (viability loss, TRAIL sensitization), % at 10 µM; hit rate 1% among 360,000; AID 624354;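 active = compounds causing at least 50% loss of cell viability in the single-dose screen, relative to plate controls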
PPC-1+TRAIL kill = compounds killing PPC-1 cancer cells with TRAIL present (potentiator screen, no TRAIL-free arm). PPC-1 cells + TRAIL, ATPLite viability luminescence. cell killing (% activity), % at 4 µM or 5 µM. hit rate 0.41% among 220,000;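 active = cell killing above 50% in the first pass at 4 µM, then a duplicate retest at 5 µM averaging 50% or more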;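 also: plate controls were cells with TRAIL plus DMSO for no effect and medium-only wells lacking cells for full effect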
* marks the source's active call; other numbers are inactive results; nt = no result shown.

SMILES	FLuc inh counter	FLuc act counter	TRAIL sens C8	PPC-1+TRAIL kill
COc1cc2cc(C(=O)N3CC(COS(C)(=O)=O)c4ccc(O)cc43)[nH]c2c(OC)c1OC (configuration not stated)	nt	nt	91*	nt
C=CCn1c(O)c(C(CC)=NCc2cc(OC)cc(OC)c2)c(=O)[nH]c1=O	0	1	50*	20
CC1(C)C(C(=O)N2CCN(c3ccc(Cl)cc3)CC2)C1(C)C	nt	nt	-6	nt
CCCOC(=O)c1ccc(-[n+]2c(-c3ccccc3)cc(-c3ccccc3)cc2-c2ccccc2)cc1	nt	nt	58*	nt
O=c1[nH]c2ccccc2n1C1CCN(C(c2cc3ccccc3o2)c2nnnn2-c2ccc3c(c2)OCCO3)CC1 (configuration not stated)	nt	nt	86*	nt
CC12CCC(O)CC1CCC1C2CCC2(C)C(C3=CC(=O)OC3)CCC12O (configuration not stated)	nt	nt	64*	nt
CN1CCN(c2nc(N)c(Br)c(Cl)n2)CC1	nt	nt	0	0
O=C1NC(=O)N(c2cccc(F)c2)C(=O)/C1=C/c1ccc(N2CCOCC2)cc1	nt	nt	11	0
Cc1ccc2nc3c(cc2c1)CC1(C(=O)N(C)C(=O)N(C)C1=O)C1CCCCN31 (configuration not stated)	53*	0.5	28	38
COc1ccc(-n2nnnc2C(c2cc3ccccc3o2)N2CCC(n3c(=O)[nH]c4ccccc43)CC2)cc1 (configuration not stated)	nt	nt	66*	nt
Cc1cc(Oc2cc(NN3CCCCC3)c([N+](=O)[O-])cc2[N+](=O)[O-])ccc1[N+](=O)[O-]	nt	nt	12	nt
CCOC(=O)C(O)(c1ccc(N(C)C(=O)COc2ccccc2)cc1)C(F)(F)F (configuration not stated)	nt	nt	-8	nt
Cc1nc2cc(C(F)(F)F)ccc2n1C1CCN(Cc2nnnn2Cc2ccc3c(c2)OCO3)CC1	1	1	58*	17
CC1CCOC(=O)C=CC=CC(=O)OC2CC3OC4C5OC5(C)C(O)CC4(COC(=O)C1O)C2(C)C31CO1 (configuration not stated)	nt	nt	69*	nt
CC(=O)OC1CC(OC2C(O)CC(OC3C(O)CC(OC4CCC5(C)C(CCC6C5CC(O)C5(C)C(C7=CC(=O)OC7)CCC65O)C4)OC3C)OC2C)OC(C)C1OC1OC(CO)C(O)C(O)C1O (configuration not stated)	nt	nt	67*	nt
CN(C)C(=O)O/N=C(\N)COc1ccc(C(C)(C)C)cc1	nt	nt	90*	21
N[C@@H](Cc1cc(Br)c(O)c(Br)c1)C(=O)O	-2	1	nt	14
CCc1nc2ccccc2c(=O)n1-c1ccccc1[N+](=O)[O-]	0	1	-12	2
CCCCCCCCCOc1ccc2[nH]cc(CCN)c2c1	-1	1	nt	61*
CC12CC[C@H]3[C@@H](CCC4(O)C[C@H](O)CCC34/C=N/NC(=O)Cc3ccccc3)C1(O)CCC2C1=CC(=O)OC1 (some centres not stated)	nt	nt	9	-2
CC1=CC2OC3CC4OC(=O)C=CC=CC(=O)OCCC(C)C(O)C(=O)OCC2(CC1)C4(C)C31CO1 (configuration not stated)	nt	nt	56*	nt
CC12CCC(O)CC1CCC1C2CCC2(C)C(C3=CC(=O)OC3)C(O)CC12O (configuration not stated)	nt	nt	58*	nt
C[C@]12CC[C@H](O)C[C@H]1CC[C@@H]1[C@@H]2C[C@@H](O)[C@]2(C)[C@@H](C3=CC(=O)OC3)CC[C@]12O	nt	nt	56*	nt
CN1C(=O)C(C2c3ccccc3C(=O)N2Cc2ccc([N+](=O)[O-])cc2)C(=O)N(C)C1=O (configuration not stated)	-9	1.1	-14	21
COC1C(O)C(C)OC(OC2CCC3(C)C(CCC4C3C(O)CC3(C)C(C5=CC(=O)OC5)CCC43O)C2)C1O (configuration not stated)	nt	nt	68*	nt
SMILES	FLuc inh counter	FLuc act counter	TRAIL sens C8	PPC-1+TRAIL kill
CC(C)N(C(=O)CCl)c1ccccc1	nt	nt	91*	nt
BrCC(Br)C1CCC(Br)C(Br)C1 (configuration not stated)	nt	nt	-4	nt
CCOC(=O)c1c(N)n(Cc2ccc(OC)cc2)c2nc3ccccc3nc12	-6	1.1	nt	2
Clc1ccc(COC(Cn2ccnc2)c2ccc(Cl)cc2Cl)cc1 (configuration not stated)	-5	1	6	4
COc1ccc(/C=N\N=C(N)N)cc1	-1	1	-2	12
Cc1ccccc1-[n+]1c(-c2ccccc2)cc(-c2ccccc2)cc1-c1ccccc1	nt	nt	67*	nt

Screens (PubChem BioAssay)
